Reference: ChEMBL document CHEMBL3244429, “Antischistosomal effects of 5-(2,4,5-trichlorophenyl)hydantoin and related compounds” (J Med Chem, 1977)

Experiments:
Schistosoma mansoni [1] = assay: Antischistosomal activity against Schistosoma mansoni Puerto Rican infected mouse assessed as infected mouse at 146 mg/kg/day, through diet for 14 days; type: functional
Outline: (§1)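 Mice carrying a Puerto Rican strain of S. mansoni received drug mixed into a powdered diet for 14 days, with dose expressed as mg/kg per day. The read-out was the reduction in live schistosomes in the infected mice.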

Schistosoma mansoni [2] = assay: Antischistosomal activity against Schistosoma mansoni Puerto Rican infected mouse assessed as reduction in live schistosomes at 146 mg/kg/day, through diet for 14 days; type: functional; settings: 336 h; outline: as §1
Schistosoma mansoni [3] = assay: Antischistosomal activity against Schistosoma mansoni Puerto Rican infected mouse assessed as reduction in live schistosomes at 249 mg/kg/day, through diet for 14 days; type: functional; settings: 336 h; outline: as §1
Schistosoma mansoni [4] = assay: Antischistosomal activity against Schistosoma mansoni Puerto Rican infected mouse assessed as infected mouse at 249 mg/kg/day, through diet for 14 days; type: functional; outline: as §1
Schistosoma mansoni [5] = assay: Antischistosomal activity against Schistosoma mansoni Puerto Rican infected mouse assessed as infected mouse at 302 mg/kg/day, through diet for 14 days; type: functional; outline: as §1
Schistosoma mansoni [6] = assay: Antischistosomal activity against Schistosoma mansoni Puerto Rican infected mouse assessed as reduction in live schistosomes at 302 mg/kg/day, through diet for 14 days; type: functional; settings: 336 h; outline: as §1
Schistosoma mansoni [7] = assay: Antischistosomal activity against Schistosoma mansoni Puerto Rican infected mouse assessed as reduction in live schistosomes at 288 mg/kg/day, through diet for 14 days; type: functional; settings: 336 h; outline: as §1
Schistosoma mansoni [8] = assay: Antischistosomal activity against Schistosoma mansoni Puerto Rican infected mouse assessed as infected mouse at 288 mg/kg/day, through diet for 14 days; type: functional; outline: as §1
Schistosoma mansoni [9] = assay: Antischistosomal activity against Schistosoma mansoni Puerto Rican infected mouse assessed as reduction in live schistosomes at 78 mg/kg/day, through diet for 14 days; type: functional; settings: 336 h; outline: as §1
[10] = Toxicity in mouse po dosed through diet for 14 days; type: organism-based; settings: in vivo
Outline: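 Mice infected with a Puerto Rican strain of *Schistosoma mansoni*; drug mixed into a powdered diet and fed orally for 14 days; doses expressed as mg/kg per day.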

Schistosoma mansoni [11] = assay: Antischistosomal activity against Schistosoma mansoni Puerto Rican infected mouse assessed as infected mouse at 78 mg/kg/day, through diet for 14 days; type: functional; outline: as §1
Schistosoma mansoni [12] = assay: Antischistosomal activity against Schistosoma mansoni Puerto Rican infected mouse assessed as infected mouse at 265 mg/kg/day, through diet for 14 days; type: functional; outline: as §1
Schistosoma mansoni [13] = assay: Antischistosomal activity against Schistosoma mansoni Puerto Rican infected mouse assessed as reduction in live schistosomes at 265 mg/kg/day, through diet for 14 days; type: functional; settings: 336 h; outline: as §1
Schistosoma mansoni [14] = assay: Antischistosomal activity against Schistosoma mansoni Puerto Rican infected mouse assessed as reduction in live schistosomes at 301 mg/kg/day, through diet for 14 days; type: functional; settings: 336 h; outline: as §1
Schistosoma mansoni [15] = assay: Antischistosomal activity against Schistosoma mansoni Puerto Rican infected mouse assessed as infected mouse at 301 mg/kg/day, through diet for 14 days; type: functional; outline: as §1
Schistosoma mansoni [16] = assay: Antischistosomal activity against Schistosoma mansoni Puerto Rican infected mouse assessed as reduction in live schistosomes at 305 mg/kg/day, through diet for 14 days; type: functional; settings: 336 h; outline: as §1
Schistosoma mansoni [17] = assay: Antischistosomal activity against Schistosoma mansoni Puerto Rican infected mouse assessed as infected mouse at 305 mg/kg/day, through diet for 14 days; type: functional; outline: as §1
Schistosoma mansoni [18] = assay: Antischistosomal activity against Schistosoma mansoni Puerto Rican infected mouse assessed as reduction in live schistosomes at 332 mg/kg/day, through diet for 14 days; type: functional; settings: 336 h; outline: as §1
Schistosoma mansoni [19] = assay: Antischistosomal activity against Schistosoma mansoni Puerto Rican infected mouse assessed as infected mouse at 332 mg/kg/day, through diet for 14 days; type: functional; outline: as §1
Schistosoma mansoni [20] = assay: Antischistosomal activity against Schistosoma mansoni Puerto Rican infected mouse assessed as reduction in live schistosomes at 314 mg/kg/day, through diet for 14 days; type: functional; settings: 336 h; outline: as §1
Schistosoma mansoni [21] = assay: Antischistosomal activity against Schistosoma mansoni Puerto Rican infected mouse assessed as infected mouse at 314 mg/kg/day, through diet for 14 days; type: functional; outline: as §1
Schistosoma mansoni [22] = assay: Antischistosomal activity against Schistosoma mansoni Puerto Rican infected mouse assessed as infected mouse at 396 mg/kg/day, through diet for 14 days; type: functional; outline: as §1
Schistosoma mansoni [23] = assay: Antischistosomal activity against Schistosoma mansoni Puerto Rican infected mouse assessed as reduction in live schistosomes at 396 mg/kg/day, through diet for 14 days; type: functional; settings: 336 h; outline: as §1

## O=C1NC(c2cc(Cl)c(Cl)cc2Cl)C(=O)N1CO (stereo not drawn)
Schistosoma mansoni [1]
  Activity: 100%
Schistosoma mansoni [2]
  inhibition in vivo at 146 mg/kg/day: 0%

## O=C1NCCN1c1ncc([N+](=O)[O-])s1 [NIRIDAZOLE]
Schistosoma mansoni [3]
  inhibition in vivo at 249 mg/kg/day: 99%
Schistosoma mansoni [4]
  Activity: 17%

## O=C1NC(=O)C(c2ccc(Cl)cc2Cl)N1 (stereo not drawn)
Schistosoma mansoni [5]
  Activity: 100%
Schistosoma mansoni [6]
  inhibition in vivo at 302 mg/kg/day: 36%

## C[N+](C)(C)CCCN1C(=O)NC(c2cc(Cl)c(Cl)cc2Cl)C1=O.[I-] (stereo not drawn)
Schistosoma mansoni [7]
  inhibition in vivo at 288 mg/kg/day: 13%
Schistosoma mansoni [8]
  Activity: 100%

## CN(C)CCCN1C(=O)NC(c2cc(Cl)c(Cl)cc2Cl)C1=O (stereo not drawn)
Schistosoma mansoni [9]
  inhibition in vivo at 78 mg/kg/day: 0%
[10]
  MTD at 336 h: 78 mg/kg
Schistosoma mansoni [11]
  Activity: 100%

## CN1C(=O)NC(c2cc(Cl)c(Cl)cc2Cl)C1=O (stereo not drawn)
Schistosoma mansoni [12]
  Activity: 33%
Schistosoma mansoni [13]
  inhibition in vivo at 265 mg/kg/day: 83%

## CC1(c2ccc(Cl)cc2Cl)NC(=O)NC1=O (stereo not drawn)
Schistosoma mansoni [14]
  inhibition in vivo at 301 mg/kg/day: 8%
Schistosoma mansoni [15]
  Activity: 100%

## O=C1NC(=O)C(c2c(Cl)ccc(Cl)c2Cl)N1 (stereo not drawn)
Schistosoma mansoni [16]
  inhibition in vivo at 305 mg/kg/day: 0%
Schistosoma mansoni [17]
  Activity: 100%

## Cc1c(Cl)ccc(C2(C)NC(=O)NC2=O)c1Cl (stereo not drawn)
Schistosoma mansoni [18]
  inhibition in vivo at 332 mg/kg/day: 26%
Schistosoma mansoni [19]
  Activity: 100%

## CC1(c2ccc([N+](=O)[O-])cc2)NC(=O)NC1=O (stereo not drawn)
Schistosoma mansoni [20]
  inhibition in vivo at 314 mg/kg/day: 0%
Schistosoma mansoni [21]
  Activity: 100%

## CN1C(=O)NC(=O)C1c1cc(Cl)c(Cl)cc1Cl (stereo not drawn)
Schistosoma mansoni [22]
  Activity: 83%
Schistosoma mansoni [23]
  inhibition in vivo at 396 mg/kg/day: 71%
